Drawing on ChEMBL document CHEMBL1135883, “A comprehensive study of the active site residues of DT-diaphorase: rational design of benzimidazolediones as DT-diaphorase substrates” (J Med Chem, 2002), this text covers k cat/Km and k cat for 16 compounds.

The target of assay [1] is NAD(P)H dehydrogenase [quinone] 1 (Homo sapiens) (UniProt P15559). In words: Ratio Kcat/Km provides the apparent second-order rate constant of the enzymatic transformation of DT-Diaphorase. In short, it runs like this: (§1)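 Recombinant human DT-diaphorase (1.4 × 10^-9 M final) with NADH (0.3 mM final) and quinone substrate (1.3 × 10^-6 to 6.7 × 10^-5 M final; 4.0 mM DMSO stock) in 0.05 M Tris pH 7.4. Anaerobic Thunberg cuvettes, argon-purged 20 min, 30 °C. Initial rates from 336 nm absorbance over 10 min. Δε from absorbance before and after complete reduction. kcat and Km from Lineweaver–Burke plot.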
NAD(P)H dehydrogenase [quinone] 1 (Homo sapiens), sequence (P15559 whole entry): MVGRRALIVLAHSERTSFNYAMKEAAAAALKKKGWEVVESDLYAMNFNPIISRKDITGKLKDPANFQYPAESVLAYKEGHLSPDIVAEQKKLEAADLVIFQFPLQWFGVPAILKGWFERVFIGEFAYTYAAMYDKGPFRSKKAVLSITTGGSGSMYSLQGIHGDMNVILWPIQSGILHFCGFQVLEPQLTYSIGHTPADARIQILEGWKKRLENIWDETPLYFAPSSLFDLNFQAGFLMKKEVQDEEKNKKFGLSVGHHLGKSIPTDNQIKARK

The target is the same in assay [2]. The assay can be described thus: Evaluated for the kinetic parameter (Kcat) using recombinant DT-Diaphorase, value calculated from Lineweaver-Burke plot. In short, it runs like this: as §1
For assay [3] the target is unchanged. In words: The ratio Kcat/Km provides the apparent second-order rate constant of the enzymatic transformation DT-Diaphorase. In short, it runs like this:
as §1

Take `CC1=C(N2CC2)C(=O)c2nc3n(c2C1=O)CC[C@@H]3N`: in assay [1], the k cat/Km turned out to be 1.39e+06 M⁻¹ s⁻¹. Also, the k cat in assay [2] is 2.64 s⁻¹.
The corresponding values for `CC(=O)NC1=C(C)C(=O)c2c(nc3n2CC[C@@H]3OC(C)=O)C1=O` are 472000 M⁻¹ s⁻¹ and 3.85 s⁻¹.
Take `CC1=C(N2CC2)C(=O)c2nc3n(c2C1=O)CC[C@@H]3NC(=O)N(C)C`: the k cat/Km in assay [1] was found to be 940000 M⁻¹ s⁻¹. Moreover, the k cat in assay [2] is 3.96 s⁻¹.
As for `CC1=C(N2CC2)C(=O)c2nc3n(c2C1=O)CC[C@H]3NC(N)=O`, the k cat/Km in assay [1] is 890000 M⁻¹ s⁻¹. The k cat in assay [2] is 2.7 s⁻¹.
For `CC1=C(N2CC2)C(=O)c2nc3n(c2C1=O)CC[C@H]3N`, the k cat/Km in assay [1] worked out at 640000 M⁻¹ s⁻¹. The k cat in assay [2] was 3.26 s⁻¹.
In the case of `COCC(=O)O[C@H]1CCn2c1nc1c2C(=O)C(C)=C(NC(C)=O)C1=O`, in assay [1], the k cat/Km was determined as 69000 M⁻¹ s⁻¹. Besides, the k cat in assay [2] was 1.74 s⁻¹.
Regarding `CC(=O)NC1=C(C)C(=O)c2c(nc3n2CC[C@H]3OC(C)=O)C1=O`, the k cat/Km in assay [1] came out at 154000 M⁻¹ s⁻¹. For the same compound, the k cat in assay [2] was 3.81 s⁻¹.
Consider `O=C1c2nc3n(c2C(=O)c2c1nc1n2CCC1)CCC3`, for which the k cat in assay [2] was 3.81 s⁻¹. Besides, the k cat/Km in assay [3] was found to be 118000 M⁻¹ s⁻¹.
With `COCC(=O)O[C@@H]1CCn2c1nc1c2C(=O)C(C)=C(NC(C)=O)C1=O`, in assay [2], the k cat was 4.84 s⁻¹. Further, in assay [3], the k cat/Km amounted to 40000 M⁻¹ s⁻¹.
With `CC1=C(N2CC2)C(=O)c2nc3n(c2C1=O)CCC[C@@H]3N`, the k cat in assay [2] is 2.97 s⁻¹. The k cat/Km in assay [3] worked out at 188000 M⁻¹ s⁻¹.
Take `CC1=C(N2CC2)C(=O)c2nc3n(c2C1=O)CCC[C@H]3N`: in assay [1], the k cat/Km is 106000 M⁻¹ s⁻¹. Moreover, the k cat in assay [2] is 4.92 s⁻¹.
In the case of `CC(=O)N[C@H]1CCn2c1nc1c2C(=O)C(C)=C(N2CC2)C1=O`, in assay [1], the k cat/Km was 520000 M⁻¹ s⁻¹. In addition, in assay [2], the k cat is 1.87 s⁻¹.
As for `CC(=O)N[C@@H]1CCn2c1nc1c2C(=O)C(C)=C(N2CC2)C1=O`, the k cat in assay [2] was 1.47 s⁻¹. For the same compound, in assay [3], the k cat/Km came to 920000 M⁻¹ s⁻¹.
With `CC1=C(N2CC2)C(=O)c2nc3n(c2C1=O)CC[C@H]3NC(=O)N(C)C`, the k cat/Km in assay [1] came out at 2.13e+06 M⁻¹ s⁻¹. The k cat in assay [2] is 9.56 s⁻¹.
On the same counts, the results for `O=C1c2nc3n(c2C(=O)c2c1nc1n2CCCC1)CCCC3` are 1.45e+06 M⁻¹ s⁻¹ and 3.74 s⁻¹.
With `CC1=C(N2CC2)C(=O)c2nc3n(c2C1=O)CC[C@@H]3NC(N)=O`, the k cat in assay [2] was 2.4 s⁻¹. The k cat/Km in assay [3] was determined as 1.2e+06 M⁻¹ s⁻¹.
